Experiments:
[1] = test system: F21T (human telomeric 21-mer) G4; experiment: FRET G4 stabilisation; type: binding; conditions: ΔTm at 1 µM; triplicate, Esd ± 0.5 °C
Procedure, shortened: (§1)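 96-well FRET melting assay using dual-labelled oligonucleotides: human telomeric 21-mer F21T and c-KIT2 G4s, plus T-loop duplex DNA. Test compound at 1 µM. Tm shift obtained by curve fitting to the melting data, from triplicate measurements, Esd ± 0.5 °C. n/a marks unsuccessful curve fitting.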

c-KIT2 G4 = experiment: FRET G4 stabilisation; type: binding; conditions: ΔTm at 1 µM; triplicate, Esd ± 0.5 °C
Procedure, shortened: as §1

HSP90A promoter G4 = experiment: FRET G4 stabilisation; type: binding; conditions: ΔTm at 1 µM; triplicate, Esd ± 0.5 °C
HSP90B promoter G4 = experiment: FRET G4 stabilisation; type: binding; conditions: ΔTm at 1 µM; triplicate, Esd ± 0.5 °C
[2] = test system: AR (androgen receptor promoter) G4; experiment: FRET G4 stabilisation; type: binding; conditions: ΔTm at 1 µM; triplicate, Esd ± 0.5 °C
[3] = test system: duplex DNA sequence (T-loop); experiment: FRET melting assay, duplex DNA control; type: binding; conditions: ΔTm at 1 µM, Esd ± 0.5 °C
Procedure, shortened: as §1

[4] = test system: F21T G4 versus calf thymus duplex DNA; experiment: Calf thymus DNA; type: binding, human; conditions: 1 µM compound, calf thymus DNA competitor
Procedure, shortened: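 Competition version of the FRET melting assay. Dual-labelled F21T G4 is challenged with unlabelled calf thymus duplex DNA added at high duplex:G4 ratios. Test compound at 1 µM. Read-out is % retention of the F21T Tm shift.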

A549 (lung cancer) = experiment: 96 hr SRB assay, A549; type: cell-based; conditions: Homo sapiens, A549, 96 h, read-out: IC50, A549
MCF7 (breast cancer) = experiment: 96 hr SRB assay, MCF7; type: cell-based; conditions: Homo sapiens, MCF7, 96 h, read-out: IC50, MCF7
[5] = test system: ALT (transformed WI38 lung fibroblast cells); experiment: 96 hr SRB assay, ALT; type: cell-based; conditions: Homo sapiens, WI-38, 96 h, read-out: IC50, ALT
[6] = test system: Mia-PaCa2 (pancreatic cancer); experiment: 96 hr SRB assay, Mia-PaCa2; type: cell-based; conditions: Homo sapiens, MIA PaCa-2, 96 h, read-out: IC50, Mia-PaCa2
[7] = test system: Panc1 (pancreatic cancer); experiment: 96 hr SRB assay, Panc1; type: cell-based; conditions: Homo sapiens, PANC-1, 96 h, read-out: IC50, Panc1
RCC4 (renal cancer) = experiment: 96 hr SRB assay, RCC4; type: cell-based; conditions: Homo sapiens, RCC4, 96 h, read-out: IC50, RCC4
786-O (renal cancer) = experiment: 96 hr SRB assay, 786-O; type: cell-based; conditions: Homo sapiens, 786-0, 96 h, read-out: IC50, 786-O
[8] = test system: WI38 (non-transformed lung fibroblast cells); experiment: 96 hr SRB assay, WI38; type: cell-based; conditions: Homo sapiens, WI-38, 96 h, read-out: IC50, WI38

Structure (SMILES): CN1CCN(CCCNc2cc3c4c(c(NCCCN5CCN(C)CC5)cc5c4c2C(=O)N(CCCN2CCOCC2)C5=O)C(=O)N(CCCN2CCOCC2)C3=O)CC1 [Compound 8, 4,9-bis((3-(4-methyl-piperazin-1-yl)propyl)amino)-2,7-bis(3-morpholinopropyl) benzo-[lmn] [3,8] phenanthroline-1,3,6,8(2H,7H)-tetraone]
- FRET G4 stabilization ΔTm, F21T [1]: 26.6 °C
- FRET G4 stabilization ΔTm, c-KIT2 (c-KIT2 G4): 22.0 °C
- FRET G4 stabilization ΔTm, HSP-90A (HSP90A promoter G4): 33.1 °C
- FRET G4 stabilization ΔTm, HSP-90B (HSP90B promoter G4): 28.6 °C
- FRET G4 stabilization ΔTm, AR [2]: 15.9 °C
- FRET ΔTm, T-loop duplex [3]: 4.9 °C
- % retention of the F21T ΔTm, G4:CT 1:1 ([4]; G4:CT 1:1): 100%
- % retention of the F21T ΔTm, G4:CT 1:10 ([4]; G4:CT 1:10): 100%
- % retention of the F21T ΔTm, G4:CT 1:300 ([4]; G4:CT 1:300): 27.2%
- IC50 (A549 (lung cancer)): 0.019 µM
- IC50 (MCF7 (breast cancer)): 0.07 µM
- IC50 [5]: 0.063 µM
- IC50 [6]: 0.011 µM
- IC50 [7]: 0.003 µM
- IC50 (RCC4 (renal cancer)): 0.56 µM
- IC50 (786-O (renal cancer)): 0.32 µM
- IC50 [8]: 0.23 µM

Reference: article PMC3901018 (Chemical communications (Cambridge, England), 2014)
